Experimental data pooled from the literature.
Each line is one published result; the experiments were not run side by side.

Structure (SMILES)	test	test system	setting	measurement	value
CC1=C(C(=O)OCc2ccccc2)C(=O)/C(=C\c2cc(C)n(-c3ccccc3C(F)(F)F)c2C)N1	HPLC		pH 7.4	chromatographic logD	4
Cc1c(C(=O)NN2CCCCC2)nc(-c2ccc(Cl)cc2Cl)n1-c1ccc(OCc2ccccc2)cc1	shake flask	aqueous buffer	pH 7.4	logD	> 5.3
c1ccc(-c2nc(NCCn3ccnc3)c3ccccc3n2)nc1	metabolic stability	human, liver microsomes		microsomal CLint	36 µL/min/mg
CCNCCCNC/C=C\CNCCCNCC		human, plasma	intravenous, 50 mg, patients, infusion	clearance	10500 mL/min
c1ccc(-c2nc(N3CCCC3c3ccccn3)c3ccccc3n2)nc1 (centres unmarked)	metabolic stability	human, liver microsomes		microsomal CLint	62 µL/min/mg
CC(C)(C)[Si](C)(C)OCCCN(c1ccc(F)cc1)c1c(-c2ccccn2)nc2ccccn12	metabolic stability	rat, hepatocytes		hepatocyte CLint	42 µL/min/10⁶ cells
c1ccc(-c2nc(N3CCc4ncccc4C3)c3ccccc3n2)nc1	metabolic stability	human, liver microsomes		microsomal CLint	71 µL/min/mg
CN(c1ccc(F)cc1)c1c(-c2ccc(F)cn2)nc2ccccn12	metabolic stability	rat, hepatocytes		hepatocyte CLint	> 300 µL/min/10⁶ cells
Fc1cccc(Nc2nc(-c3ccccn3)nc3ccccc23)c1	metabolic stability	human, liver microsomes		microsomal CLint	81 µL/min/mg
OC[C@H]1O[C@@H](c2ccc(Cl)c(Cc3ccc(O[C@H]4CCOC4)cc3)c2)[C@H](O)[C@@H](O)[C@@H]1O		human, urine	oral, 100 mg, single dose	renal clearance	15 mL/min
Cc1ccc(C(=O)N(CCCN)[C@@H](c2oc3cc(Cl)ccc3c(=O)c2Cc2ccccc2)C(C)C)cc1		human, plasma	intravenous, 2 mg/m², single dose, patients, infusion	clearance	26.6 mL/min
COc1cccc(-c2nc3ccccn3c2Nc2ccc(F)cc2)n1	metabolic stability	rat, hepatocytes		hepatocyte CLint	> 300 µL/min/10⁶ cells
c1cnc2ccc(Nc3nc(NC4CC4)c4nc[nH]c4n3)cc2c1		human, plasma	oral, 800 mg/m², patients	CL/F	76.6 L/h
c1ccc(-c2nc(N3CCC(c4ccccn4)C3)c3ccccc3n2)cc1 (centres unmarked)	metabolic stability	human, liver microsomes		microsomal CLint	182 µL/min/mg
CC(C)CN(C[C@@H](O)[C@H](Cc1ccccc1)NC(=O)O[C@H]1CO[C@H]2OCC[C@H]21)S(=O)(=O)c1ccc(N)cc1	shake flask	PBS	pH 3	logD	2.98
Fc1ccc(Nc2c(-c3cc(Cl)ccn3)nc3ccccn23)cc1	metabolic stability	rat, hepatocytes		hepatocyte CLint	> 300 µL/min/10⁶ cells
c1ccc(C2CCN(c3nc(-c4cnn5cccnc45)nc4ccccc34)C2)nc1 (centres unmarked)	metabolic stability	human, liver microsomes		microsomal CLint	47 µL/min/mg
CC(C)CCN(c1ccc(F)cc1)c1c(-c2ccccn2)nc2ccccn12	metabolic stability	rat, hepatocytes		hepatocyte CLint	> 300 µL/min/10⁶ cells
Cc1cccc(N2CCN(c3nc(-c4ccccn4)nc4ccccc34)CC2)n1	metabolic stability	human, liver microsomes		microsomal CLint	165 µL/min/mg
CN(C)C(=O)c1ccc(-c2c(-c3ccccn3)nc3n2CCC3)cc1	metabolic stability	rat, hepatocytes		hepatocyte CLint	< 1 µL/min/10⁶ cells
COc1cc(C(=O)NC2CCN(C)CC2)c(F)cc1Nc1ncc(C(F)(F)F)c(Oc2cccc3c2C(=O)N(C)C3)n1		human, plasma	oral, 25 mg, multiple doses, once daily, patients	CL/F	8.34 L/h
COc1ccc2nc(-c3cc(N(C)C)ccn3)c(N(C)c3ccc(F)cc3)n2c1	metabolic stability	rat, hepatocytes		hepatocyte CLint	> 300 µL/min/10⁶ cells
CCOC(=O)C1=C(C)N/C(=C/c2cc(C)n(-c3ccc(N4CCOCC4)cc3)c2C)C1=O	HPLC		pH 7.4	chromatographic logD	2.8
